pEC50: −log10 of the molar value.
Columns and labels:
ZR-75-1 [1] = assay: Cytotoxicity against human ZR-75-1 after 72 hrs by SRB assay; type: functional; details: ZR-75-1, 72 h, read-out: ED50 (the source's name)
Method in brief: (§1)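 Cells grown in RPMI-1640 with 10% FBS, penicillin, streptomycin and amphotericin B at 37 °C, 5% CO2, then trypsinized and seeded in 96-well plates. Compounds were added from DMSO-diluted stock and incubated 72 h after attachment. Cells were TCA-fixed, stained with 0.4% SRB and read at 515 nm. ED50 is the concentration halving net protein increase, averaged from at least two independent determinations with SEM.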

SK-BR-3 [2] = assay: Cytotoxicity against human SK-BR-3 cells after 72 hrs by SRB assay; type: functional; details: SK-BR-3, 72 h, read-out: ED50 (the source's name); method in brief: as §1
[3] = Cytotoxicity against human vincristine-resistant KBVIN after 72 hrs by SRB assay; type: functional; details: read-out: ED50 (the source's name); method in brief: as §1
SK-BR-3 [4] = assay: Selectivity ratio of ED50 for human KB cell to ED50 for human SK-BR-3 cells; type: functional
Method in brief: (§2)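 Ratio of the ED50 in the stated line to the ED50 in SK-BR-3. Each ED50 came from the 72 h SRB protein-stain assay in RPMI-1640/10% FBS-grown cells, as the concentration halving net protein increase, averaged over at least two independent determinations.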

SK-BR-3 [5] = assay: Selectivity ratio of ED50 for human DU145 cell to ED50 for human SK-BR-3 cells; type: functional
[6] = Cytotoxicity against human 184A1 after 72 hrs by MTT assay; type: cell-based; details: 184A1 cells, read-out: ED50
Method in brief: (§3)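 MTT read-out: 5000 cells/well were seeded in 96-well plates in recommended growth medium and incubated overnight. Drug in DMSO was added, with 72 h at 37 °C in 5% CO2. MTT reagent was then added for 2 h, and formazan was read as optical density at 570. Data are mean and SD of replicates from a single experiment.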

A549 = assay: Cytotoxicity against human A549 after 72 hrs by SRB assay; type: functional; details: A549, 72 h, read-out: ED50 (the source's name); method in brief: as §1
[7] = Cytotoxicity against human MCF10A after 72 hrs by MTT assay; type: cell-based, MCF-10A; details: MCF10A cells, read-out: ED50; method in brief: as §3
SK-BR-3 [8] = assay: Selectivity ratio of ED50 for human A549 cell to ED50 for human SK-BR-3 cells; type: functional; method in brief: as §2
ZR-75-1 [9] = assay: Selectivity ratio of ED50 for human ZR-75-1 cell to ED50 for human SK-BR-3 cells; type: functional; method in brief: as §2
SK-BR-3 [10] = assay: Selectivity ratio of ED50 for human MDA-MB-231 cell to ED50 for human SK-BR-3 cells; type: functional; method in brief: as §2
MDA-MB-231 = assay: Cytotoxicity against human MDA-MB-231 after 72 hrs by SRB assay; type: functional; details: MDA-MB-231, 72 h, read-out: ED50 (the source's name); method in brief: as §1
SK-BR-3 [11] = assay: Selectivity ratio of ED50 for human vincristine-resistant KBVIN cell to ED50 for human SK-BR-3 cells; type: functional; method in brief: as §2
DU-145 = assay: Cytotoxicity against human DU145 after 72 hrs by SRB assay; type: functional; details: DU-145, 72 h, read-out: ED50 (the source's name)
SK-BR-3 [12] = assay: Cytotoxicity against human SK-BR-3 cells after 72 hrs by MTT assay; type: functional; details: SK-BR-3, 72 h, read-out: ED50 (the source's name); method in brief: as §3
KB = assay: Cytotoxicity against human KB after 72 hrs by SRB assay; type: functional; details: read-out: ED50 (the source's name); method in brief: as §1

## Cc1cccc2c1ccc1c3occ(C)c3c(=O)oc21
ZR-75-1 [1]
  pEC50: 6.05
SK-BR-3 [2]
  pEC50: 6.02
[3]
  pEC50: < 4.12

## COc1ccc(-c2cc3occ(C)c3c(=O)o2)cc1
SK-BR-3 [2]
  pEC50: < 4.11

## COc1cc(OC)cc(-c2cc3occ(C)c3c(=O)o2)c1
SK-BR-3 [4]
  Ratio ED50: 100
SK-BR-3 [5]
  Ratio ED50: 100
[6]
  CC50 at 72 h: 16.8 µM
A549
  pEC50: < 4.16
ZR-75-1 [1]
  pEC50: 4.51
[7]
  CC50 at 72 h: > 35 µM
SK-BR-3 [8]
  Ratio ED50: 100
ZR-75-1 [9]
  Ratio ED50: 100
SK-BR-3 [10]
  Ratio ED50: 100
MDA-MB-231
  pEC50: < 4.16
SK-BR-3 [2]
  pEC50: 6.55
[3]
  pEC50: < 4.16
SK-BR-3 [11]
  Ratio ED50: 100
DU-145
  pEC50: 4.18
SK-BR-3 [12]
  pEC50: 6.00

## Cc1cc(C)cc(-c2cc3occ(C)c3c(=O)o2)c1
SK-BR-3 [2]
  pEC50: 4.65

## Cc1cccc(-c2cc3occ(C)c3c(=O)o2)c1
A549
  pEC50: 4.27
ZR-75-1 [1]
  pEC50: 5.20
MDA-MB-231
  pEC50: < 4.08
SK-BR-3 [2]
  pEC50: 5.82
[3]
  pEC50: 4.40
KB
  pEC50: 4.36
DU-145
  pEC50: 4.61

## Cc1coc2cc(-c3cccc(F)c3)oc(=O)c12
SK-BR-3 [2]
  pEC50: 4.69

## CCOc1cccc(-c2cc3occ(C)c3c(=O)o2)c1
A549
  pEC50: 4.24
ZR-75-1 [1]
  pEC50: 5.66
MDA-MB-231
  pEC50: < 4.43
SK-BR-3 [2]
  pEC50: 6.17
[3]
  pEC50: < 4.13
KB
  pEC50: 4.19
DU-145
  pEC50: 4.13

## Cc1coc2cc(-c3ccc(O)c(O)c3)oc(=O)c12
A549
  pEC50: 4.71
ZR-75-1 [1]
  pEC50: 5.92
MDA-MB-231
  pEC50: 4.64
SK-BR-3 [2]
  pEC50: 6.33
[3]
  pEC50: 4.63
KB
  pEC50: 4.69
DU-145
  pEC50: 4.59

## Cc1coc2cc(-c3ccc(O)cc3)oc(=O)c12
SK-BR-3 [2]
  pEC50: 4.44

## Cc1ccc(-c2cc3occ(C)c3c(=O)o2)cc1C
SK-BR-3 [2]
  pEC50: 4.84

## Cc1ccc(-c2cc3occ(C)c3c(=O)o2)cc1
SK-BR-3 [2]
  pEC50: < 4.08

## COc1cccc(-c2cc3occ(C)c3c(=O)o2)c1
A549
  pEC50: 4.24
ZR-75-1 [1]
  pEC50: 5.26
MDA-MB-231
  pEC50: < 4.41
SK-BR-3 [2]
  pEC50: 5.59
[3]
  pEC50: 4.15
DU-145
  pEC50: < 4.11

## Cc1coc2cc(-c3ccccc3)oc(=O)c12
SK-BR-3 [2]
  pEC50: 4.81

## COc1cccc(-c2cc3occ(C)c3c(=O)o2)c1OC
SK-BR-3 [2]
  pEC50: 4.19

## Cc1coc2cc(-c3ccc(F)cc3)oc(=O)c12
SK-BR-3 [2]
  pEC50: 4.72

## COc1cc(OC)cc(-c2cc3oc(C)c(C)c3c(=O)o2)c1
SK-BR-3 [2]
  pEC50: < 4.18

## CCc1coc2cc(-c3cc(OC)cc(OC)c3)oc(=O)c12
SK-BR-3 [2]
  pEC50: 4.26

## Cc1coc2cc(-c3cccc(O)c3O)oc(=O)c12
SK-BR-3 [2]
  pEC50: 4.47

## Cc1coc2cc(-c3cccc(O)c3)oc(=O)c12
A549
  pEC50: 4.16
ZR-75-1 [1]
  pEC50: 6.05
MDA-MB-231
  pEC50: < 4.38
SK-BR-3 [2]
  pEC50: 5.79
[3]
  pEC50: 4.22
KB
  pEC50: 4.19
DU-145
  pEC50: 4.08

## Cc1coc2cc(-c3cc(O)cc(O)c3)oc(=O)c12
SK-BR-3 [2]
  pEC50: 4.42

## COc1cc(OC)cc(-c2cc3occ(C)c3c(=S)o2)c1
SK-BR-3 [2]
  pEC50: < 4.18

## COc1ccc(-c2cc3occ(C)c3c(=O)o2)cc1OC
SK-BR-3 [2]
  pEC50: < 4.16

## COc1cc(-c2cc3occ(C)c3c(=O)o2)cc(OC)c1OC
SK-BR-3 [4]
  Ratio ED50: 100
SK-BR-3 [5]
  Ratio ED50: 100
A549
  pEC50: 4.20
ZR-75-1 [1]
  pEC50: 4.54
SK-BR-3 [8]
  Ratio ED50: 100
ZR-75-1 [9]
  Ratio ED50: 66
SK-BR-3 [10]
  Ratio ED50: 100
MDA-MB-231
  pEC50: < 4.50
SK-BR-3 [2]
  pEC50: 6.36
[3]
  pEC50: < 4.20
SK-BR-3 [11]
  Ratio ED50: 100
DU-145
  pEC50: < 4.20
